Apaf-1 inh: inhibitors of human Apaf-1 apoptosome; 330,000 compounds, 0.71% hits; inhibition, % at 20 µM; reconstituted apoptosome caspase-3 activity, DEVD-Rh110 fluorescence; active = inhibition of at least 40% at 20 µM;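 note: plate controls were DMSO wells for no effect and DEVD-CHO caspase inhibitor wells for full effect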
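Medium: Hepes buffer, pH 7.5 / System: biochemical Apaf-1 apoptosome reconstitution / Measured by: Rh110 fluorescence, excitation 480 nm, emission 540 nm / Times: compound with Apaf-1, dATP, procaspase-3 30 min, then 50 min reaction, room temperature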
UBC13 inh: inhibitors of human UBC13 polyubiquitin chain formation. P61088. TR-FRET. inhibition, % at 20 µM. 330,000 compounds, 0.47% hits; in the data active = inhibition above about 45%, passing the limit was not always enough; inconclusive = no clear call, values can overlap the other calls
Target sequence (P61088 whole entry, looked up): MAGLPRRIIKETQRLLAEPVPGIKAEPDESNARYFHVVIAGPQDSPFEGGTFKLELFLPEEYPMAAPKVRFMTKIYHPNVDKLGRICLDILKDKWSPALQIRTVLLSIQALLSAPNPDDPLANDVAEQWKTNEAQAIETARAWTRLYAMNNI
TMEM16A act: mouse TMEM16A channel activation, primary screen; HEK293 TMEM16A/YFP-H148Q/I152L, iodide quench fluorescence; active compounds read low; Q8BHY3; AID 623877; 340,000 compounds, 0.3% hits; B-score at 10 µM;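 active = fluorescence-ratio B-score plate-corrected deviation score at least 3 library SD below zero, with starting fluorescence score within 5 deviations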;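 note: channel opened by trigger with iodide after compound preincubation; score built on the fluorescence ratio of max minus min over baseline; more negative score means more quench and so TMEM16A activation or potentiation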
ANO1 block: inhibitors of mouse TMEM16A calcium-activated chloride channel; HEK293 TMEM16A/YFP iodide influx fluorescence, ionomycin; normalized B-score (activity score, 25-100; higher = stronger inhibition) at 10 µM; 310,000 compounds, 1.2% hits; AID 588511;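 active = ratio plate-corrected score three or more library SD toward inhibition, starting fluorescence score within five deviations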;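 note: score derived from kinetic fluorescence span divided by baseline fluorescence per well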
FID counter: displaces DNA intercalator in HCV helicase counter-screen | 290,000 compounds, 0.17% hits | DNA fluorescent intercalator displacement, fluorescence | inhibition, % at 7.9 µM; in the data active = inhibition above about 37%;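 note: 0% = vehicle and 100% = reference compound; higher means more ethidium bromide displaced from hairpin DNA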
Casp3 UBC13 ctr: inhibits human caspase-3 in UBC13 counter-screen; shares compounds with UBC13 inh; Recombinant caspase-3, Caspase-Glo 3/7 luminescence, 60 min; inhibition, % at 20 µM; 1,400 compounds, 4% hits; AID 488856;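 active = mean inhibition across replicates above about 26%, limit read from the data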;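 note: plate controls were DMSO with caspase-3 for no effect and DMSO wells lacking enzyme for full effect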
Target sequence (P42574 whole entry, looked up): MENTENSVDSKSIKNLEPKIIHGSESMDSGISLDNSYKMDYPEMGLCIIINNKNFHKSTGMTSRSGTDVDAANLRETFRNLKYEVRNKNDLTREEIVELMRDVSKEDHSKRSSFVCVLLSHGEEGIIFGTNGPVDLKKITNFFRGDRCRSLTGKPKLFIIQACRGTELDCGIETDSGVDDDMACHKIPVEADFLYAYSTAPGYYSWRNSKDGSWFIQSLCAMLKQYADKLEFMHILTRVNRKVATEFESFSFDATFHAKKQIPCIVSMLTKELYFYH
UBC13 conf: confirmation of human UBC13 polyubiquitin inhibitors | 1,400 compounds, 68% hits | shares compounds with UBC13 inh | UBC13 polyubiquitination, TR-FRET, biochemical | inhibition, % at 10 µM; in the data active = inhibition above about 45%; inconclusive = no clear call, values can overlap the other calls
* hit, by the source's call. This is a sample that favours compounds with a hit; in the whole collection about 2.4% have one here.

For CC(=NCc1ccco1)c1c(C)[nH]n(-c2nc3ccccc3s2)c1=O the results were Apaf-1 inh -13, UBC13 inh 53*, TMEM16A act inactive, ANO1 block inactive, FID counter 2, Casp3 UBC13 ctr 78* and UBC13 conf inconclusive.
`CCN(Cc1ccccc1)S(=O)(=O)c1ccc(C(=O)N(CCCN(C)C)c2nc3cc4c(cc3s2)OCO4)cc1` gave Apaf-1 inh 23, UBC13 inh 64*, TMEM16A act inactive, ANO1 block inactive, FID counter 35, Casp3 UBC13 ctr -3 and UBC13 conf 104*.
`c1cc2c(cc1C1CCCCC1)c1c3n2CCCNC3CCC1` (configuration not stated) gave Apaf-1 inh 32, UBC13 inh 64*, TMEM16A act inactive, ANO1 block inactive, FID counter 22, Casp3 UBC13 ctr 2 and UBC13 conf 72*.
For Cn1c(=O)cc(SCC(=O)NCCCN2CCN(c3ccc(F)cc3)CC2)c2ccccc21 the results were Apaf-1 inh 12, UBC13 inh 82*, TMEM16A act inactive, ANO1 block inactive, FID counter 10, Casp3 UBC13 ctr -2 and UBC13 conf inconclusive.
For COc1ccc(C(=O)Nc2ccc3oc(-c4cccc(F)c4)nc3c2)cc1OC the results were Apaf-1 inh -3, UBC13 inh 54*, TMEM16A act inactive, ANO1 block inactive, Casp3 UBC13 ctr 3 and UBC13 conf 35.
Screening C[C@]12CCC(=O)C=C1C=C[C@@H]1[C@@H]2CC[C@@]2(C)[C@H]1CC[C@@]21CCC(=O)O1 returned Apaf-1 inh 2, UBC13 inh 76*, TMEM16A act inactive, ANO1 block inactive, FID counter -38, Casp3 UBC13 ctr -1 and UBC13 conf 8.
Screening Cc1cc(C(=O)OCC(=O)Nc2ccccc2C)c(C)o1 returned Apaf-1 inh -8, UBC13 inh 4 and TMEM16A act inactive.
`CCC(=O)NC(c1cc(Cl)c2ccccc2c1O)C(C)C` (configuration not stated) gave Apaf-1 inh 10, UBC13 inh 71*, TMEM16A act inactive, Casp3 UBC13 ctr 2 and UBC13 conf 56*.
CC1(C)CC(=O)C2=C(C1)NC1=C(C(=O)c3ccccc31)C2c1ccc(Cl)cc1 (configuration not stated) was read as Apaf-1 inh 10, UBC13 inh 50*, TMEM16A act inactive, ANO1 block inactive, FID counter -6, Casp3 UBC13 ctr -4 and UBC13 conf 56*.
COCCCNC(=S)N(Cc1ccccc1)Cc1ccccc1 was read as Apaf-1 inh 6, UBC13 inh -8, TMEM16A act inactive, ANO1 block inactive and FID counter -9.
Screening Cc1ccc2c(c1)c(N=NC(N)=S)c(O)n2Cc1ccccc1 returned Apaf-1 inh 0, UBC13 inh 79*, TMEM16A act inactive, ANO1 block inactive, FID counter 2, Casp3 UBC13 ctr 0 and UBC13 conf 46*.
`O=C(CCCCCN1C(=O)c2ccccc2C1=O)Nc1ccc(S(=O)(=O)N2CCCCC2)cc1` gave Apaf-1 inh -32, UBC13 inh 100*, TMEM16A act inactive, ANO1 block inactive, FID counter -18, Casp3 UBC13 ctr 6 and UBC13 conf 112*.
For Cc1cc(C)nc(/N=C(\N)Nc2ccc(C(C)C)cc2)n1 the results were Apaf-1 inh -3, UBC13 inh 2, TMEM16A act inactive, ANO1 block inactive and FID counter -1.
For O=C(NNC(=O)C1CCN(S(=O)(=O)c2ccc(Cl)cc2)CC1)c1ccc(S(=O)(=O)N2CCCCC2)cc1 the results were Apaf-1 inh 6, UBC13 inh 56*, TMEM16A act inactive, ANO1 block inactive, FID counter -13, Casp3 UBC13 ctr 7 and UBC13 conf 52*.
CCCCC(=O)OCc1c(-c2cccc(OC)c2)ncc2ccccc12 was read as Apaf-1 inh 22, UBC13 inh 5 and TMEM16A act inactive.
For Cc1ccc2nc(SCC(=O)NCc3cccs3)[nH]c2c1 the results were Apaf-1 inh -9, UBC13 inh 10, TMEM16A act inactive, ANO1 block inactive and FID counter -10.
Cc1ccc(C)n1-c1nnc(N2CCC(C(=O)NCCCN3CCN(C)CC3)CC2)s1 was read as Apaf-1 inh 25, UBC13 inh 8, TMEM16A act inactive, ANO1 block inactive and FID counter -1.
Cc1ccc(C(=O)NCCN2C3=NC[C@H](Cc4ccc(O)cc4)N3C[C@H]2Cc2ccc(O)cc2)cc1Br was read as Apaf-1 inh 9, UBC13 inh 55*, TMEM16A act inactive, ANO1 block inactive, Casp3 UBC13 ctr 0 and UBC13 conf 27.
`COc1ccccc1NS(=O)(=O)c1ccc(C(=O)NCC(c2cccs2)N2CCOCC2)cc1` (configuration not stated) gave Apaf-1 inh 4, UBC13 inh 5 and TMEM16A act inactive.
Screening O=C(NCCCN1CCCC1)c1ccc(Cn2c(=S)[nH]c3ccc(Br)cc3c2=O)cc1 returned Apaf-1 inh 16, UBC13 inh 48*, ANO1 block inactive, FID counter 15, Casp3 UBC13 ctr 12 and UBC13 conf inconclusive.
`Oc1ccc(C[C@H]2CNCCN2CCC23CC4CC(CC(C4)C2)C3)cc1` gave Apaf-1 inh 24, UBC13 inh 38, TMEM16A act inactive and ANO1 block inactive.
Screening Cc1ccc(C(=O)N/C(=C\c2ccc(-c3cccc([N+](=O)[O-])c3)o2)C(=O)NCCCN(C)C)cc1 returned Apaf-1 inh 1, UBC13 inh 48*, TMEM16A act inactive, ANO1 block inactive, FID counter 31, Casp3 UBC13 ctr -2 and UBC13 conf 63*.
Screening Cc1c(CC(=O)N2CCC(C(=O)O)CC2)c(=O)oc2cc3c(cc12)CCC1(CCCCC1)O3 returned Apaf-1 inh -2, UBC13 inh 4, TMEM16A act inactive, ANO1 block inactive and FID counter -31.
`O=S(=O)(Nc1ccccn1)c1ccc(Cl)c2ccccc12` gave Apaf-1 inh 5, UBC13 inh -3, TMEM16A act inactive, ANO1 block inactive and FID counter -8.
For O=C(Nc1cccc(F)c1)c1cc(S(=O)(=O)NCCC2=CCCCC2)ccc1F the results were Apaf-1 inh 22, UBC13 inh 48*, TMEM16A act inactive, ANO1 block inactive, FID counter -6, Casp3 UBC13 ctr -2 and UBC13 conf 30.
